“And” between values parts separate entries of the source, which are not always exact repeats. Identical values can stand only once. Inconclusive results are not listed. The source made the active and inactive calls.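 Rule for the calls: active = fitted dose curve passes 500% activation at or below the top valid tested dose; inconclusive = no clear call, values can overlap the other calls; inactive = the rest, opposite-direction activity included.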
Tests used:
[1] = test system: U2OS HRE-luciferase reporter, luminescence; assay: HIF pathway activators in HRE-luciferase reporter, dose response, cell-based, U2OS, luminescence, dry powder, set 7 (AID 493235)
Method in brief: (§1)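 assay system = human U2OS osteosarcoma cells stably expressing 3×HRE-driven luciferase reporter | technique = Steady-Glo luminescence | timing = 24 h pre-culture, 24 h compound treatment, 37 °C | compound dosing = 8 concentrations, 3-fold steps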

[2] = as above; settings: U2OS HRE-luciferase reporter, luminescence; at 38 µM (top of the series)
Method in brief: as §1

SMILES | AC500 [1] | activation [2]
c1ccc(-c2nnc(-c3ccccn3)nc2N2CCC(C3CCCCC3)C2)cc1 (stereo unspecified) | 4.37 µM | 
O=C(Nc1ncc(-c2ccccc2)o1)c1cc(-c2ccccc2)on1 |  | 14.8% (inactive)
COc1cccc(CNc2nc(-c3ccccn3)nnc2-c2ccccc2)c1 | 2.07 µM | 
O=C(c1cc(-c2ccccc2)on1)N1CCC(N2CCCC2)CC1 |  | 5.02% (inactive)
OCC1CCN(c2nc(-c3ccccn3)nnc2-c2ccccc2)CC1 | 21.7 µM | 
c1ccc(-c2csc(Nc3nc(-c4ccccn4)nnc3-c3ccccc3)n2)cc1 | 2.01 µM | 
CC(Nc1nc(-c2ccccn2)nnc1-c1ccccc1)c1ccccc1 (stereo unspecified) | 2.97 µM | 
c1ccc(-c2cccc(CNc3nc(-c4ccccn4)nnc3-c3ccccc3)c2)cc1 | 3.39 µM | 
Cc1cccc(Nc2nc(-c3ccccn3)nnc2-c2ccccc2)n1 | 10.7 µM | 
CC(C)(C)CCNc1nc(-c2ccccn2)nnc1-c1ccccc1 | 2.2 µM and 1.47 µM | 
C[C@H](Nc1nc(-c2ccccn2)nnc1-c1ccccc1)C1CCCCC1 | 2.99 µM | 
Cc1ccccc1CNc1nc(-c2ccccn2)nnc1-c1ccccc1 | 2.82 µM | 
c1ccc(-c2nnc(-c3ccccn3)nc2N2CCC(N3CCOCC3)CC2)cc1 | 4.84 µM | 
Cn1c(-c2ccccc2)cnc1NC(=O)c1cc(-c2ccccc2)on1 |  | 9.12% (inactive)
c1ccc(-c2nnc(-c3ccccn3)nc2NCC2CCCCC2)cc1 | 2.17 µM | 
CC(C)(C)c1ccc(CNc2nc(-c3ccccn3)nnc2-c2ccccc2)cc1 | 1.33 µM | 
Cc1ccc(Nc2nc(-c3ccccn3)nnc2-c2ccccc2)cn1 | 11.2 µM | 
CN(C)c1nc(-c2ccccn2)nnc1-c1ccccc1 | 14.2 µM | 
CN(C)CCNC(=O)c1cc(-c2ccccc2)on1 |  | 29.6% (inactive)
O=C(NC1CCc2ccccc2C1)c1cc(-c2ccccc2)on1 (stereo unspecified) |  | 5.28% (inactive)
N#CC1(c2ccccc2)CCN(Cc2ccc(O)c3ncccc23)CC1 |  | 368% (inactive)
Cn1c(-c2ccccc2)cnc1Nc1nc(-c2ccccn2)nnc1-c1ccccc1 | 9.16 µM | 
CN1CCN(c2nc(-c3ccccn3)nnc2-c2ccccc2)CC1 | 12.1 µM | 
c1ccc(-c2nnc(-c3ccccn3)nc2NCc2ccccn2)cc1 | 20.5 µM | 
Cc1cccc(NC(=O)c2cc(-c3ccccc3)on2)n1 |  | 29.2% (inactive)
Cc1ccc(NC(=O)c2cc(-c3ccccc3)on2)cn1 |  | -7.72% (inactive)
OCC1CCN(Cc2ccc(O)c3ncccc23)CC1 |  | 480% (inactive)

SMILES | AC500 [1] | activation [2]
Cc1ccccc1CNC(=O)c1cc(-c2ccccc2)on1 |  | 22.9% (inactive)
O=C(Nc1nc(-c2ccccc2)cs1)c1cc(-c2ccccc2)on1 |  | -17.1% (inactive)
c1ccc(-c2nnc(-c3ccccn3)nc2N2CCN(c3ccncc3)CC2)cc1 | 9.6 µM | 
c1ccc(-c2nnc(-c3ccccn3)nc2NCc2cccnc2)cc1 | 15.3 µM | 
O=C(NCCCCO)c1cc(-c2ccccc2)on1 | 2.82 µM | 
COc1ccc(CNc2nc(-c3ccccn3)nnc2-c2ccccc2)cc1 | 2.59 µM | 
O=C(NCCCn1ccnc1)c1cc(-c2ccccc2)on1 | 5.75 µM | 
O=C(NCCCN1CCOCC1)c1cc(-c2ccccc2)on1 | 11.3 µM | 
Cc1cccc(CNC(=O)c2cc(-c3ccccc3)on2)c1 |  | 1.59% (inactive)
C[C@@H](Nc1nc(-c2ccccn2)nnc1-c1ccccc1)c1ccccc1 | 3.92 µM | 
c1ccc(-c2nnc(-c3ccccn3)nc2NCC2CC2)cc1 | 8.75 µM | 
CC(C)(C)CCNC(=O)c1cc(-c2ccccc2)on1 | 35.8 µM | 
O=C(c1cc(-c2ccccc2)on1)N1CCC(N2CCOCC2)CC1 |  | 8.48% (inactive)
O=C(NCCN1CCOCC1)c1cc(-c2ccccc2)on1 | 14.2 µM | 
O=C(NCc1ccccc1)c1cc(-c2ccccc2)on1 |  | 50.8% (inactive)
CCCCNC(=O)c1cc(-c2ccccc2)on1 | 9.47 µM | 
CN1CCN(C(=O)c2cc(-c3ccccc3)on2)CC1 |  | 2.48% (inactive)
C=CCNc1nc(-c2ccccn2)nnc1-c1ccccc1 | 9.45 µM | 
Cc1ccc(CNc2nc(-c3ccccn3)nnc2-c2ccccc2)cc1C | 1.31 µM | 
c1ccc(-c2nnc(-c3ccccn3)nc2NCCCN2CCOCC2)cc1 | 10.2 µM | 
Oc1ccc(CN2CCC3CCCCC3C2)c2cccnc12 (stereo unspecified) | 11.1 µM | 
c1ccc(CCNc2nc(-c3ccccn3)nnc2-c2ccccc2)cc1 | 2.81 µM | 
Oc1ccc(CN2CCc3ccccc3C2)c2cccnc12 | 3.21 µM | 263% (inactive)
O=C(Nc1cnc2ccccc2c1)c1cc(-c2ccccc2)on1 |  | 28.8% (inactive)
O=C(Nc1cn2ccccc2n1)c1cc(-c2ccccc2)on1 |  | 31.3% (inactive)
c1ccc(-c2nnc(-c3ccccn3)nc2Nc2cnc3ccccc3n2)cc1 | 6.2 µM | 
O=C(Nc1nc2ccccc2s1)c1cc(-c2ccccc2)on1 |  | 4.65% (inactive)

SMILES | AC500 [1] | activation [2]
c1ccc(-c2nnc(-c3ccccn3)nc2Nc2nc3ccccc3s2)cc1 | 5.89 µM | 
O=C(Nc1ncc2ccccc2n1)c1cc(-c2ccccc2)on1 |  | 104% (inactive)
O=C(Nc1ccc2ccccc2n1)c1cc(-c2ccccc2)on1 |  | 12.3% (inactive)
c1ccc(-c2nnc(-c3ccccn3)nc2N2CCC(c3ccccc3)C2)cc1 (stereo unspecified) | 1.72 µM | 
c1ccc(-c2nnc(-c3ccccn3)nc2NCCc2ccccn2)cc1 | 10.3 µM | 
Clc1cccc(CNc2nc(-c3ccccn3)nnc2-c2ccccc2)c1 | 1.84 µM | 
c1ccc(-c2nnc(-c3ccccn3)nc2NCCN2CCOCC2)cc1 | 9.37 µM | 
CC(C)(C)OC(=O)N1CCN(Cc2ccc(O)c3ncccc23)CC1 |  | 271% (inactive)
OCCCNc1nc(-c2ccccn2)nnc1-c1ccccc1 | 16.8 µM | 
c1ccc(-c2nnc(Nc3nc(-c4ccccn4)nnc3-c3ccccc3)s2)cc1 | 2.99 µM | 
O=C(c1cc(-c2ccccc2)on1)N1CCN(c2ccncc2)CC1 |  | -14.8% (inactive)
COc1ccccc1N1CCN(Cc2ccc(O)c3ncccc23)CC1 | 26.5 µM | 
O=C(NCCCO)c1cc(-c2ccccc2)on1 |  | 400% (inactive)
Oc1ccc(CN2CCC(Cc3ccccc3)CC2)c2cccnc12 | 20.1 µM | 
Cc1cccc(CNc2nc(-c3ccccn3)nnc2-c2ccccc2)c1 | 4.08 µM | 
O=C(Nc1nnc(-c2ccccc2)s1)c1cc(-c2ccccc2)on1 |  | -7.41% (inactive)
Cn1c(NC(=O)c2cc(-c3ccccc3)on2)nc2ccccc21 |  | -0.753% (inactive)
Oc1ccc(CNC2Cc3ccccc3C2)c2cccnc12 | 28.6 µM | 
C[C@@H](Nc1nc(-c2ccccn2)nnc1-c1ccccc1)C1CCCCC1 | 4.02 µM | 
c1ccc(-c2ccc(CNc3nc(-c4ccccn4)nnc3-c3ccccc3)cc2)cc1 | 0.71 µM | 
c1ccc(CNc2nc(-c3ccccn3)nnc2-c2ccccc2)cc1 | 5.52 µM | 
CC1CN(Cc2ccc(O)c3ncccc23)CC(C)O1 (stereo unspecified) |  | 95.7% (inactive)
c1ccc(-c2nnc(-c3ccccn3)nc2NCC2CCOCC2)cc1 | 14.2 µM | 
c1ccc(-c2cnc(Nc3nc(-c4ccccn4)nnc3-c3ccccc3)s2)cc1 | 6.49 µM | 
O=C(NCC1CC1)c1cc(-c2ccccc2)on1 | 10 µM | 
Cc1ccc(CNc2nc(-c3ccccn3)nnc2-c2ccccc2)cc1 | 4.35 µM | 

Source: PubChem BioAssay AID493235 (Broad Institute, 2011)
